Compound activity (PubChem)
The list is not random: actives were taken first. Their share in the collection is about 2%.
TPT1 inh: blocks Candida albicans tRNA 2'-phosphotransferase; recombinant caTPT1, FP RNA substrate dephosphorylation; inhibition, % at 5 µM; 300,000 tested, 0.81% active;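 active = inhibition above the mean of all tested compounds plus 3 SD, set per screening campaign, cut at about 24% in these data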
SENP1 inh: blocks the human SENP1 SUMO protease catalytic domain; recombinant SENP1 catalytic domain, CyPet-SUMO1-YPet FRET cleavage; inhibition, % at 10 µM; AID 624204; Q9P0U3; 360,000 tested, 0.21% active;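 active = inhibition at least 30% at 10 µM, raw YFP signal under a set limit, fluorescence ratio 0.5 to 1.5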
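system = hSENP1 catalytic domain, recombinant | reagent = SFCypet-SUMO1-SFYpet substrate at 25 nM | doses = one dose per compound, 10 µM, 0.5% DMSO | incubation = enzyme reaction for 50 min at room temperature, dark | measured by = FRET, CFP and YFP emission | controls = no-enzyme low, enzyme-DMSO high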
CSN deneddyl inh: blocks human CSN-mediated cullin deneddylation | AID 651999 | Q92905 | 360,000 tested, 0.38% active | inhibition, % at 12.5 µM | Purified CSN, SCF-Nedd8-OG deneddylation, fluorescence polarization;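 active = pattern-corrected inhibition above about 35%, with an unprinted fluorescence ratio check between 0.5 and 1.5, limit read from the data, passing the limit was not always enough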
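Material: purified human Csn5 enzyme expressed in HEK293T cells / Medium: Tris buffer pH 7.5, NaCl, DTT, Tween-20, trehalose, ovalbumin / Compound dosing: 12.5 µM single point / Schedule: 90 min incubation of compound, enzyme and substrate at room temperature / Signal: fluorescence polarization of the substrate / Control set: no-enzyme wells high, enzyme-with-substrate wells low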
HNF4A DNA FP: change in binding of human HNF4 alpha to DNA | P41235 | HNF4a-FITC DNA binding, fluorescence polarization, 1 h | activity change, % at 10 µM | 360,000 tested, 0.3% active | AID 1224865; in the data active = activity change above about 30%, passing the limit was not always enough
Rpn11 inh: inhibitors of human proteasome Rpn11; O00487; human 26S proteasome, Ub4-pepOG fluorescence polarization; 20S core pre-blocked with epoxomicin; inhibition, % at 20 µM; 360,000 tested, 0.59% active; AID 588493;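 active = inhibition at 20 µM, scaled to each plate's controls, above about 33%, limit read from the data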
Target sequence (O00487 whole entry, looked up): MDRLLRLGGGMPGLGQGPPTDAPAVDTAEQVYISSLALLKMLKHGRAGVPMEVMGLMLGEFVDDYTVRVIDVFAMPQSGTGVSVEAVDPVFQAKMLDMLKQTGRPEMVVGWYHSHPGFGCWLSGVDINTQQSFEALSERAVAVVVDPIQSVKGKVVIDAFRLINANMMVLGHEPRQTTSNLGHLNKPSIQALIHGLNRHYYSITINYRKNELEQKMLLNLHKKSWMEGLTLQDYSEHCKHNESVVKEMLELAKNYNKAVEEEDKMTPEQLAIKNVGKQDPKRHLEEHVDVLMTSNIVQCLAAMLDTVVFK
ATG4B inhibitor: blocks human ATG4B protease cleavage of LC3 substrate. Q9Y4P1. ATG4B cleavage of LC3-PLA2, NBD-HPC fluorescence, 1 h. inhibition, % at 8.33 µM. 340,000 tested, 0.51% active. AID 504462; in the data active = inhibition above about 40%
Target sequence (Q9Y4P1 whole entry, looked up): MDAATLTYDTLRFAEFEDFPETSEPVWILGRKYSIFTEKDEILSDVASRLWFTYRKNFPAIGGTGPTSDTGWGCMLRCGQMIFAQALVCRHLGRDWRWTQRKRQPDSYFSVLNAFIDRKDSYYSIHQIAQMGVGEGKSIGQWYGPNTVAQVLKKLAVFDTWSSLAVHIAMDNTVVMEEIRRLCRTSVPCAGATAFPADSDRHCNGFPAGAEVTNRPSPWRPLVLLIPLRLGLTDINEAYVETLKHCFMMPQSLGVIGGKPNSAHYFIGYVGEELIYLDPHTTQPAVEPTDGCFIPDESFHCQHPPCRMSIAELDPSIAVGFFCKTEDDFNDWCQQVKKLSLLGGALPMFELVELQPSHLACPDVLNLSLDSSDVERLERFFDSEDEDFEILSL
TPT1 inh confirm: confirmation of Candida albicans TPT1 inhibitors; shares compounds with TPT1 inh; recombinant caTPT1, fluorescence polarization, RNase T1 coupled; inhibition, % at 5 µM; 2,400 tested, 74% active; AID 2149;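 active = inhibition above the primary screen limit, the mean inhibition of all tested compounds plus 3 SD, cut at about 25% in these data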
RNase T1 inh: RNase T1 inhibition in TPT1 counter-screen. 2,400 tested, 83% active. RNase T1 cleavage, fluorescence polarization, 1536-well. shares compounds with TPT1 inh. AID 2153. inhibition, % at 5 µM;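 active = inhibition above the solvent-only control well mean plus 3 SD, limit set per screening run, cut at about 23% in these data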;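 also: inhibitors block cleavage so intact labeled substrate keeps polarization high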
ATG4B conf: ATG4B (human) inhibition, single-dose confirmed | shares compounds with ATG4B inhibitor | ATG4B protease fluorescent substrate cleavage assay | inhibition, % at 8.33 µM | 320 tested, 92% active | AID 504757; in the data active = inhibition above about 39%
PLA2 counter: PLA2 (human) inhibition in ATG4B counter-screen; shares compounds with ATG4B inhibitor; purified PLA2, NBD-C6-HPC fluorescence, 45 min; 1,600 tested, 66% active; inhibition, % at 8.33 µM; in the data active = inhibition above about 50%
Large screens that a line does not name were inactive (follow-up assays come after a bar, where shown).

COc1ccc(-n2nc3c(N4CCC(C(=O)N5CCC(C)CC5)CC4)nnc(C)c3c2C)cc1	TPT1 inh 79, SENP1 inh 68, CSN deneddyl inh 64, HNF4A DNA FP 99, ATG4B inhibitor 68 (not shown: Rpn11 inh) | TPT1 inh confirm 72 | RNase T1 inh 81 | PLA2 counter 75
CNC(=O)/C(C#N)=C1/SC(Cc2ccc(F)cc2)C(=O)N1c1ccccc1 (stereo not given)	none
N#C/C(=C\c1cccc(O)c1)C(=O)N1CCCCC1	none
N#C/C(=C\c1coc2ccc(O)cc2c1=O)C(=O)Nc1nc2ccccc2s1	TPT1 inh 28, ATG4B inhibitor 54 (not shown: Rpn11 inh) | TPT1 inh confirm 93 | RNase T1 inh 90 | PLA2 counter inactive
CCN1CCC2(CC1)C(C#N)=C(N)Oc1c2sc2nc(C)cc(C)c12	TPT1 inh 64 | TPT1 inh confirm inactive | RNase T1 inh 25
O=C(O)C1Nc2c(Cl)cc(Cl)cc2C2C=CCC12 (stereo not given)	TPT1 inh 33, ATG4B inhibitor 65 (not shown: Rpn11 inh) | TPT1 inh confirm inactive | RNase T1 inh inactive | ATG4B conf inactive | PLA2 counter inactive
CCCCn1nnnc1C1(C)CCC(=O)N1CC1CCCCC1 (stereo not given)	none (no result: TPT1 inh, Rpn11 inh, ATG4B inhibitor)
Cc1ccc(-c2cc(C(=O)O)c3sc(N4CCCCC4)nc3n2)cc1	TPT1 inh 27, ATG4B inhibitor 40 | TPT1 inh confirm inactive | RNase T1 inh inactive | PLA2 counter inactive
O=C(COc1ccccc1Br)Nc1ccc(S(=O)(=O)N2CCCC2)cc1	none (no result: TPT1 inh)
O=C(/C=C/N1CCOCC1)c1coc2ccccc12	TPT1 inh 26, ATG4B inhibitor 44 | TPT1 inh confirm inactive | RNase T1 inh inactive | PLA2 counter inactive
O=C(N/N=C\c1c(O)ccc2ccccc12)c1cncc(Br)c1	TPT1 inh 136 (not shown: Rpn11 inh) | TPT1 inh confirm 151 | RNase T1 inh 138
Cc1ccc(S(=O)(=O)NCc2ccccc2)cc1C(=O)NCc1ccncc1	none (no result: TPT1 inh, ATG4B inhibitor)
COc1ccc(-c2ccc3c(c2)S(=O)(=O)c2cccc(C(=O)O)c2C3=O)cc1OC	none (no result: TPT1 inh)
CCCNC(=O)C1(C)CCCN(C(=O)c2cccc(OC(F)(F)F)c2)C1 (stereo not given)	none (no result: TPT1 inh, ATG4B inhibitor)
O=C(/C=C/N1CCOCC1)c1cc2ccccc2o1	TPT1 inh 26, ATG4B inhibitor 65 | TPT1 inh confirm inactive | RNase T1 inh inactive | PLA2 counter inactive
OC(c1ccc(Cl)c(F)c1)c1ncc(-c2ccc(F)cc2)[nH]1 (stereo not given)	none (no result: TPT1 inh, ATG4B inhibitor)
COc1ccc2[nH]cc(C=O)c2c1	none
O=C(NCc1cc(Cl)cc(Cl)c1)c1ccc2nc([C@H]3C[C@H](O)[C@@H](CO)O3)[nH]c2c1	none (no result: TPT1 inh, ATG4B inhibitor)
CN1CCS/C1=C/C=C1/SC(=S)N(Cc2ccccc2)C1=O	TPT1 inh 171, ATG4B inhibitor 82 (not shown: Rpn11 inh) | TPT1 inh confirm 169 | RNase T1 inh 157 | PLA2 counter 80
O=C(CNCC1CCCO1)Nc1ccccc1N1CCOCC1 (stereo not given)	none
COc1ccc(NC(=O)CSc2ccc3nnc(CCNC(=O)c4ccccc4)n3n2)cc1	TPT1 inh 41 | TPT1 inh confirm inactive | RNase T1 inh inactive
O=C(O)C1Nc2c(Cl)cc(Cl)c(Cl)c2C2C=CCC12 (stereo not given)	none (not shown: Rpn11 inh)
Oc1ccccc1N=N/C(=N/Nc1ccccc1O)c1ccccc1	none
COc1ccc(-c2nnc3sc(-c4ccco4)nn23)cc1OC	none
O=C(O)C1Nc2ccc(Br)cc2C2C=CCC12 (stereo not given)	TPT1 inh 29, ATG4B inhibitor 64 | TPT1 inh confirm inactive | RNase T1 inh inactive | ATG4B conf inactive | PLA2 counter inactive
Cc1c(COc2ccc3ccccc3c2)nnn1CC(=O)NS(=O)(=O)c1ccccc1C(F)(F)F	none (no result: TPT1 inh, ATG4B inhibitor)
Cc1ccccc1N=C/C=C1/C=C(c2ccccc2)OC(C)(C)O1	none
CC1CCCN(c2nc3nonc3nc2Nc2ccccc2F)C1 (stereo not given)	none
CCOC(=O)C1C(=O)NC(SCC(N)=O)=C(C#N)C1c1ccccc1OCC (stereo not given)	TPT1 inh 70, CSN deneddyl inh 43, HNF4A DNA FP 99 (not shown: Rpn11 inh) | TPT1 inh confirm 68 | RNase T1 inh 78
COc1ccc(C(=O)N/N=C(\C)c2ccc3c(c2)C2C=CCC2C(c2ccccc2)N3)cc1 (stereo not given)	none
N=c1c(C(=O)NC2CCCC2)cc2c(=O)n3ccccc3nc2n1C1CCCC1	none
CC1CCc2c(sc(Nc3nc4c(F)cccc4s3)c2C(N)=O)C1 (stereo not given)	TPT1 inh 48, HNF4A DNA FP 37, ATG4B inhibitor 41 (not shown: Rpn11 inh) | TPT1 inh confirm 57 | RNase T1 inh 69 | PLA2 counter inactive
CCOc1cc(/C=C2\C(=O)N(c3nc(-c4ccc(Br)cc4)cs3)N=C2c2ccccc2)ccc1O	TPT1 inh 41, ATG4B inhibitor 53 | TPT1 inh confirm 100 | RNase T1 inh 104 | ATG4B conf 66 | PLA2 counter inactive
CCNC(=O)C1(C)CCCN(C(=O)c2cc(OC)ccc2Br)C1 (stereo not given)	none (no result: TPT1 inh, ATG4B inhibitor)
Cc1cc2oc(=O)cc(CN3CCCc4ccccc43)c2cc1C	TPT1 inh 48 (not shown: Rpn11 inh) | TPT1 inh confirm 43 | RNase T1 inh 53
N#Cc1ccccc1Cn1c(=O)n(CCC(=O)NCc2ccco2)c(=O)c2ccccc21	TPT1 inh active | TPT1 inh confirm inactive | RNase T1 inh 25
CCN(CC(=O)Nc1ccc(C(=O)OC)cc1)Cc1ccccc1	TPT1 inh 46 | TPT1 inh confirm inactive | RNase T1 inh inactive
CNc1ccc(C(=O)OCC(=O)NCc2ccc3c(c2)OCO3)cc1[N+](=O)[O-]	none (no result: TPT1 inh)
O=c1/c(=C\c2cc([N+](=O)[O-])cc([N+](=O)[O-])c2O)sc2nc3ccccc3n12	TPT1 inh 91, SENP1 inh 91, HNF4A DNA FP 40, ATG4B inhibitor 59 (not shown: Rpn11 inh) | TPT1 inh confirm 91 | RNase T1 inh 93 | PLA2 counter 69
O=C1NC(=S)S/C1=C\c1ccc(SCc2ccccc2)o1	TPT1 inh 47, HNF4A DNA FP 35, Rpn11 inh 84, ATG4B inhibitor 40 | TPT1 inh confirm 46 | RNase T1 inh 65 | PLA2 counter 56
